Measurements reported in ChEMBL document CHEMBL4138284, “Biomimetic Stereoselective Sulfa-Michael Addition Leads to Platensimycin and Platencin Sulfur Analogues against Methicillin-Resistant Staphylococcus aureus” (J Nat Prod, 2018).
Values after ≈ are worked out from the molar mass of the structure shown.

What was measured:
Assay type in all cases: functional
[1] = tested on: Staphylococcus aureus; test: Antibacterial activity against methicillin-sensitive Staphylococcus aureus isolate 3 incubated overnight by agar dilution method
Method in brief: (§1)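 MIC by agar dilution. Strains were grown overnight in LB broth and diluted, then about 10^4 CFU (2 μL spots) were spotted onto LB agar plates containing test compound at 0.5 to 8 μg mL−1 agar. Plates were incubated overnight at 37 °C and inspected for growth. Clinical MSSA and MRSA isolates came from local hospitals.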

[2] = tested on: Staphylococcus aureus; test: Antibacterial activity against methicillin-sensitive Staphylococcus aureus isolate 2 incubated overnight by agar dilution method; method in brief: as §1
[3] = tested on: Staphylococcus aureus; test: Antibacterial activity against methicillin-resistant Staphylococcus aureus isolate 5 incubated overnight by agar dilution method; method in brief: as §1
[4] = tested on: Staphylococcus aureus; test: Antibacterial activity against methicillin-resistant Staphylococcus aureus isolate 10 incubated overnight by agar dilution method; method in brief: as §1
[5] = tested on: Staphylococcus aureus; test: Antibacterial activity against methicillin-resistant Staphylococcus aureus isolate 9 incubated overnight by agar dilution method; method in brief: as §1
[6] = tested on: Staphylococcus aureus; test: Antibacterial activity against methicillin-resistant Staphylococcus aureus isolate 11 incubated overnight by agar dilution method; method in brief: as §1
[7] = tested on: Staphylococcus aureus; test: Antibacterial activity against methicillin-sensitive Staphylococcus aureus isolate 1 incubated overnight by agar dilution method; method in brief: as §1
[8] = tested on: Staphylococcus aureus; test: Antibacterial activity against methicillin-sensitive Staphylococcus aureus isolate 4 incubated overnight by agar dilution method; method in brief: as §1
[9] = tested on: Staphylococcus aureus; test: Antibacterial activity against Staphylococcus aureus ATCC 29213 incubated overnight by agar dilution method; method in brief: as §1
[10] = tested on: Staphylococcus aureus; test: Antibacterial activity against methicillin-resistant Staphylococcus aureus isolate 8 incubated overnight by agar dilution method; method in brief: as §1
[11] = tested on: Staphylococcus aureus; test: Antibacterial activity against methicillin-resistant Staphylococcus aureus isolate 7 incubated overnight by agar dilution method; method in brief: as §1
[12] = tested on: Staphylococcus aureus; test: Antibacterial activity against methicillin-resistant Staphylococcus aureus isolate 6 incubated overnight by agar dilution method; method in brief: as §1

Row | SMILES | MIC [1] | MIC [2] | MIC [3] | MIC [4] | MIC [5] | MIC [6] | MIC [7] | MIC [8] | MIC [9] | MIC [10] | MIC [11] | MIC [12]
1 | C[C@]12C[C@]34C[C@@H]1C[C@H](O2)[C@H]3[C@](C)(CCC(=O)Nc1c(O)ccc(C(=O)O)c1O)C(=O)C[C@@H]4SC(=O)c1ccccc1F | 1 µg/mL (≈ 1.67 µM) | 1 µg/mL (≈ 1.67 µM) | 2 µg/mL (≈ 3.35 µM) | 1 µg/mL (≈ 1.67 µM) | 1 µg/mL (≈ 1.67 µM) | 2 µg/mL (≈ 3.35 µM) | 1 µg/mL (≈ 1.67 µM) | 1 µg/mL (≈ 1.67 µM) | 1 µg/mL (≈ 1.67 µM) | 1 µg/mL (≈ 1.67 µM) | 2 µg/mL (≈ 3.35 µM) | 1 µg/mL (≈ 1.67 µM)
2 | C[C@]12C[C@]34C[C@@H]1C[C@H](O2)[C@H]3[C@](C)(CCC(=O)Nc1c(O)ccc(C(=O)O)c1O)C(=O)C[C@@H]4SC(=O)c1ccc(C(F)(F)F)cc1 | 1 µg/mL (≈ 1.54 µM) | 1 µg/mL (≈ 1.54 µM) | 2 µg/mL (≈ 3.09 µM) | 1 µg/mL (≈ 1.54 µM) | 1 µg/mL (≈ 1.54 µM) | 2 µg/mL (≈ 3.09 µM) | 0.5 µg/mL (≈ 0.772 µM) | 1 µg/mL (≈ 1.54 µM) | 1 µg/mL (≈ 1.54 µM) | 1 µg/mL (≈ 1.54 µM) | 2 µg/mL (≈ 3.09 µM) | 1 µg/mL (≈ 1.54 µM)
3 | C[C@]12C[C@]34C[C@@H]1C[C@H](O2)[C@H]3[C@](C)(CCC(=O)Nc1c(O)ccc(C(=O)O)c1O)C(=O)C[C@@H]4SC(=O)c1ccc(F)cc1 | 1 µg/mL (≈ 1.67 µM) | 1 µg/mL (≈ 1.67 µM) | 2 µg/mL (≈ 3.35 µM) | 1 µg/mL (≈ 1.67 µM) | 1 µg/mL (≈ 1.67 µM) | 2 µg/mL (≈ 3.35 µM) | 1 µg/mL (≈ 1.67 µM) | 1 µg/mL (≈ 1.67 µM) | 1 µg/mL (≈ 1.67 µM) | 2 µg/mL (≈ 3.35 µM) | 1 µg/mL (≈ 1.67 µM) | 1 µg/mL (≈ 1.67 µM)
4 | C=C1C[C@@]23CCC1C[C@@H]2[C@](C)(CCC(=O)Nc1c(O)ccc(C(=O)O)c1O)C(=O)C[C@@H]3Sc1ccc(C)cc1 (single isomer, unassigned) | 0.5 µg/mL (≈ 0.91 µM) | 0.5 µg/mL (≈ 0.91 µM) | 2 µg/mL (≈ 3.64 µM) | 1 µg/mL (≈ 1.82 µM) | 1 µg/mL (≈ 1.82 µM) | 2 µg/mL (≈ 3.64 µM) | 1 µg/mL (≈ 1.82 µM) | 0.5 µg/mL (≈ 0.91 µM) | 2 µg/mL (≈ 3.64 µM) | 1 µg/mL (≈ 1.82 µM) | 2 µg/mL (≈ 3.64 µM) | 1 µg/mL (≈ 1.82 µM)
5 | C=C1C[C@@]23CCC1C[C@@H]2[C@](C)(CCC(=O)Nc1c(O)ccc(C(=O)O)c1O)C(=O)C[C@@H]3SC(=O)c1ccccc1 (single isomer, unassigned) | 1 µg/mL (≈ 1.77 µM) | 1 µg/mL (≈ 1.77 µM) | 2 µg/mL (≈ 3.55 µM) | 1 µg/mL (≈ 1.77 µM) | 2 µg/mL (≈ 3.55 µM) | 2 µg/mL (≈ 3.55 µM) | 1 µg/mL (≈ 1.77 µM) | 1 µg/mL (≈ 1.77 µM) | 4 µg/mL (≈ 7.1 µM) | 2 µg/mL (≈ 3.55 µM) | 4 µg/mL (≈ 7.1 µM) | 2 µg/mL (≈ 3.55 µM)
6 | C=C1C[C@@]23CCC1C[C@@H]2[C@](C)(CCC(=O)Nc1c(O)ccc(C(=O)O)c1O)C(=O)C[C@@H]3SC(=O)Cc1ccc(F)cc1 (single isomer, unassigned) | 1 µg/mL (≈ 1.68 µM) | 1 µg/mL (≈ 1.68 µM) | 2 µg/mL (≈ 3.36 µM) | 1 µg/mL (≈ 1.68 µM) | 1 µg/mL (≈ 1.68 µM) | 4 µg/mL (≈ 6.71 µM) | 1 µg/mL (≈ 1.68 µM) | 0.5 µg/mL (≈ 0.839 µM) | 4 µg/mL (≈ 6.71 µM) | 1 µg/mL (≈ 1.68 µM) | 4 µg/mL (≈ 6.71 µM) | 2 µg/mL (≈ 3.36 µM)
7 | C[C@]12C[C@]34C[C@@H]1C[C@H](O2)[C@H]3[C@](C)(CCC(=O)Nc1c(O)ccc(C(=O)O)c1O)C(=O)C[C@@H]4SC(=O)c1ccccc1C(F)(F)F | 1 µg/mL (≈ 1.54 µM) | 1 µg/mL (≈ 1.54 µM) | 1 µg/mL (≈ 1.54 µM) | 1 µg/mL (≈ 1.54 µM) | 1 µg/mL (≈ 1.54 µM) | 4 µg/mL (≈ 6.18 µM) | 1 µg/mL (≈ 1.54 µM) | 1 µg/mL (≈ 1.54 µM) | 2 µg/mL (≈ 3.09 µM) | 1 µg/mL (≈ 1.54 µM) | 2 µg/mL (≈ 3.09 µM) | 1 µg/mL (≈ 1.54 µM)
8 | C[C@]12C[C@]34C[C@@H]1C[C@H](O2)[C@H]3[C@](C)(CCC(=O)Nc1c(O)ccc(C(=O)O)c1O)C(=O)C[C@@H]4SC(=O)c1ccc(Cl)cc1 | 1 µg/mL (≈ 1.63 µM) | 1 µg/mL (≈ 1.63 µM) | 1 µg/mL (≈ 1.63 µM) | 1 µg/mL (≈ 1.63 µM) | 1 µg/mL (≈ 1.63 µM) | 2 µg/mL (≈ 3.26 µM) | 1 µg/mL (≈ 1.63 µM) | 1 µg/mL (≈ 1.63 µM) | 1 µg/mL (≈ 1.63 µM) | 1 µg/mL (≈ 1.63 µM) | 1 µg/mL (≈ 1.63 µM) | 1 µg/mL (≈ 1.63 µM)
9 | C[C@]12C[C@]34C[C@@H]1C[C@H](O2)[C@H]3[C@](C)(CCC(=O)Nc1c(O)ccc(C(=O)O)c1O)C(=O)C[C@@H]4SC(=O)c1ccc([N+](=O)[O-])cc1 | 1 µg/mL (≈ 1.6 µM) | 1 µg/mL (≈ 1.6 µM) | 2 µg/mL (≈ 3.2 µM) | 1 µg/mL (≈ 1.6 µM) | 1 µg/mL (≈ 1.6 µM) | 8 µg/mL (≈ 12.8 µM) | 1 µg/mL (≈ 1.6 µM) | 1 µg/mL (≈ 1.6 µM) | 1 µg/mL (≈ 1.6 µM) | 1 µg/mL (≈ 1.6 µM) | 2 µg/mL (≈ 3.2 µM) | 1 µg/mL (≈ 1.6 µM)
10 | C[C@]12C[C@@]34C=CC(=O)[C@@](C)(CCC(=O)Nc5c(O)ccc(C(=O)O)c5O)[C@@H]3[C@H](C[C@@H]1C4)O2 | 0.5 µg/mL (≈ 1.13 µM) | 0.5 µg/mL (≈ 1.13 µM) | 1 µg/mL (≈ 2.27 µM) | 0.5 µg/mL (≈ 1.13 µM) | 1 µg/mL (≈ 2.27 µM) | 1 µg/mL (≈ 2.27 µM) | 0.5 µg/mL (≈ 1.13 µM) | 0.5 µg/mL (≈ 1.13 µM) | 1 µg/mL (≈ 2.27 µM) | 1 µg/mL (≈ 2.27 µM) | 1 µg/mL (≈ 2.27 µM) | 1 µg/mL (≈ 2.27 µM)
